According to ChEMBL document CHEMBL5233277, “Oxidative Metabolism as a Modulator of Kratom's Biological Actions” (J Med Chem, 2021):
pEC50, pIC50, pKi: −log10 of the molar value. Active and inactive are the calls of the source. No cut-off for these calls is given here.

How the values were obtained:
[1] = target: Mu-type opioid receptor (Mus musculus) (UniProt P42866); assay: Partial agonist activity at mouse MOR expressed in CHO cell membranes assessed as stimulation of [35S]-GTPgammaS binding by measuring maximal efficacy incubated for 60 mins by scintillation spectroscopy analysis relative DAMGO; conditions: Membrane, filed as partial agonist
How it was run: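 Membranes from CHO cells stably expressing mouse MOR were used in an agonist-stimulated [35S]GTPγS binding assay. […] Data are from three independent experiments, each run in triplicate.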

[2] = target: Kappa-type opioid receptor (Mus musculus) (UniProt P33534); assay: Agonist activity at mouse KOR expressed in CHO cell membranes assessed as stimulation of [35S]-GTPgammaS binding by measuring maximal efficacy incubated for 60 mins by scintillation spectroscopy analysis relative to U50,488H; conditions: Membrane, filed as agonist
How it was run: (§1)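 CHO cell membranes stably expressing cloned mouse opioid receptors; agonist-stimulated [35S]GTPγS binding. […] Three independent experiments, each in triplicate.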

[3] = test system: Mus musculus; assay: Antinociceptive activity in sc dosed 129Sv6 mouse model assessed as peak effect measured at 15 mins by radiant heat tail flick assay; type: functional; conditions: 129Sv6, 0.25 h
[4] = target: Kappa-type opioid receptor (Mus musculus) (UniProt P33534); assay: (§2) Agonist activity at mouse KOR expressed in CHO cell membranes assessed as stimulation of [35S]-GTPgammaS binding incubated for 60 mins by scintillation spectroscopy analysis; conditions: Membrane
How it was run: (§3)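 CHO cell membranes stably expressing cloned mouse opioid receptors; agonist-stimulated [35S]GTPγS binding. Three independent experiments, each in triplicate.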

[5] = target: Mu-type opioid receptor (Mus musculus) (UniProt P42866); assay: Agonist activity at mouse MOR expressed in CHO cell membranes assessed as stimulation of [35S]-GTPgammaS binding by measuring maximal efficacy incubated for 60 mins by scintillation spectroscopy analysis relative DAMGO; conditions: Membrane, filed as agonist; how it was run: as §1
[6] = target: T1, Kappa-type opioid receptor (Mus musculus, UniProt P33534); assay: Displacement of [125]IBNtxA from mouse KOR stably expressed in CHO cell membranes incubated for 90 mins; parameters: species or system Membrane
How it was run: (§4)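 MOR: 50 mM potassium phosphate with 5 mM MgSO4, 20 μg/mL protein. KOR and DOR: 50 mM potassium phosphate pH 7.0, 40 μg/mL protein. 25 °C, 90 min; glass-fiber filtration; levallorphan 8 μM defines nonspecific binding. Ki from IC50; at least three replicates.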

[7] = target: T2, Delta-type opioid receptor (Mus musculus, UniProt P32300); assay: Displacement of [125]IBNtxA from mouse DOR stably expressed in CHO cell membranes incubated for 90 mins; parameters: species or system Membrane; how it was run: as §4
[8] = target: T3, Mu-type opioid receptor (Mus musculus, UniProt P42866); assay: Agonist activity at mouse MOR expressed in CHO cell membranes assessed as stimulation of [35S]-GTPgammaS binding incubated for 60 mins by scintillation spectroscopy analysis; parameters: species or system Membrane; how it was run: as §3
[9] = target: T1, Kappa-type opioid receptor; assay: as §2; parameters: species or system Membrane; how it was run: as §3
[10] = target: T3, Mu-type opioid receptor; assay: Displacement of [125]IBNtxA from mouse MOR stably expressed in CHO cell membranes incubated for 90 mins; parameters: species or system Membrane; how it was run: as §4
[11] = target: Delta-type opioid receptor (Mus musculus) (UniProt P32300); assay: (§5) Antagonist activity at mouse DOR expressed in CHO cell membranes assessed as inhibition of DPDPE induced [35S]-GTPgammaS binding incubated for 60 mins by scintillation spectroscopy analysis; conditions: Membrane
[12] = species: Mus musculus; assay: animal or person; conditions: 129Sv6, 0.5 h
[13] = species: Mus musculus; assay: animal or person; conditions: C57BL/6J, po, 0.5 h
[14] = species: Mus musculus; assay: animal or person; conditions: 129Sv6, po, 1 h
[15] = target: Mu-type opioid receptor (Mus musculus) (UniProt P42866); assay: Potency index, ratio of mitragynine EC50 to test compound EC50 for agonist activity at mouse MOR expressed in CHO cell membranes assessed as stimulation of [35S]-GTPgammaS binding incubated for 60 mins by scintillation spectroscopy analysis; conditions: Membrane
[16] = Drug concentration in C57BL/6J mouse brain at 1 mg/kg, sc measured after 20 mins by LC-MS/MS analysis; type: ADME, organism-based; conditions: read-out: Ct
[17] = test system: Mus musculus; assay: Potency index, ratio of morphine ED50 to test compound ED50 for antinociceptive activity in po dosed C57BL/6J mouse model assessed as peak effect measured at 20 mins by radiant heat tail flick assay; type: functional
[18] = test system: Mus musculus; assay: Antinociceptive activity in po dosed C57BL/6J mouse model assessed as peak effect measured at 20 mins by radiant heat tail flick assay; type: functional
[19] = test system: Mus musculus; assay: Potency index, ratio of morphine ED50 to test compound ED50 for antinociceptive activity in po dosed 129Sv6 mouse model assessed as peak effect measured at 15 mins by radiant heat tail flick assay; type: functional; conditions: 0.25 h
[20] = target: Mu-type opioid receptor (Mus musculus) (UniProt P42866); assay: Potency index, ratio of mitragynine Ki to test compound Ki for displacement of [125]IBNtxA from mouse MOR stably expressed in CHO cell membranes incubated for 90 mins; conditions: Membrane
[21] = Toxicity in C57BL/6J mouse assessed as hyperlocomotion at 1 mg/kg, sc measured after 20 mins; type: organism-based; conditions: in vivo
[22] = Drug concentration in C57BL/6J mouse plasma at 1 mg/kg, sc measured after 20 mins by LC-MS/MS analysis; type: ADME, organism-based
[23] = Toxicity in C57BL/6J mouse assessed as conditioned place preference at 1 mg/kg, sc; type: organism-based; conditions: in vivo
How it was run: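 C57BL/6J mice (n = 18–24) were habituated to a two-compartment apparatus for 3 h per day over 2 days, then given a 20 min pre-conditioning baseline test. Conditioning used 20 min sessions with drug at 1 mg/kg/d sc or saline. On test day mice explored freely for 20 min, and a difference score was calculated.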

[24] = Toxicity in CD1 mouse assessed as fatality at 10 ug, IT; conditions: in vivo, other, dose 10 µg
[25] = Toxicity in C57BL/6J mouse at 50 mg/kg, sc in presence of naltrindole; type: organism-based; conditions: in vivo
[26] = species: Mus musculus; assay: Antinociceptive activity in mouse; type: functional, organism-based
[27] = Toxicity in C57BL/6J mouse at 50 mg/kg, sc in presence of norbinaltorphimine; type: organism-based; conditions: in vivo
[28] = Drug concentration in C57BL/6J mouse plasma at 30 mg/kg, po measured after 24 hrs by LC-MS/MS analysis; type: ADME, organism-based; conditions: in vivo, BLD = below limit of detection
[29] = Toxicity in sc dosed 129Sv6 mouse assessed as lethality; type: organism-based; conditions: in vivo
How it was run: (§6)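 Groups of mice (n = 6 per dose) received graded subcutaneous doses in DMSO/solutol/saline (1:1:8) and were scored for lethality. […] Strains were 129Sv6 for line 3 and CD1 for […], both purchased from Jackson Laboratories.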

[30] = Toxicity in 129Sv6 mouse assessed as fatality at 10 ug, IT; conditions: in vivo, other, dose 10 µg
[31] = Drug concentration in C57BL/6J mouse brain at 30 mg/kg, po measured after 24 hrs by LC-MS/MS analysis; type: ADME, organism-based; conditions: in vivo, BLD = below limit of detection
[32] = target: T2, Delta-type opioid receptor; assay: as §5; parameters: species or system Membrane
[33] = Toxicity in MOR knock out C57BL/6J mouse at 50 mg/kg, sc in presence of naltrindole; type: organism-based; conditions: in vivo
[34] = Toxicity in sc dosed CD1 mouse assessed as lethality; type: organism-based; conditions: in vivo; how it was run: as §6
[35] = Toxicity in sc dosed C57BL/6J mouse assessed as lethality at 50 mg/kg, sc; type: organism-based; conditions: in vivo, read-out: Activity
How it was run: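 Opioid-naïve C57BL/6J mice (n = 4) were given a single 50 mg/kg subcutaneous dose in DMSO/solutol/saline (1:1:8) and observed for lethality, reported as percent of animals dying.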

[36] = Toxicity in MOR knock out C57BL/6J mouse at 50 mg/kg, sc in presence of norbinaltorphimine; type: organism-based; conditions: in vivo

T3 sequence (P42866 whole entry): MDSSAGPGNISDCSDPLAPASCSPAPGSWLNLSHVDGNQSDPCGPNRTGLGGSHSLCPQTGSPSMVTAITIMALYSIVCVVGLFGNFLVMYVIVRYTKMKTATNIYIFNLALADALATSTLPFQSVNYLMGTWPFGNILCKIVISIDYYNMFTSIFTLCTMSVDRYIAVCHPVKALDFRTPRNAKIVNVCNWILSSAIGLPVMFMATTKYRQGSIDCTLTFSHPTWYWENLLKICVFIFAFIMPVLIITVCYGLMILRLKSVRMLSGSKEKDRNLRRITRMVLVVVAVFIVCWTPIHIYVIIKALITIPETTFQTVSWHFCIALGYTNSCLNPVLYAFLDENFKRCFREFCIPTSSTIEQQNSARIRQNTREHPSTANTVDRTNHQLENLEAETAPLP
Sequence of Mu-type opioid receptor (Mus musculus) (P42866 whole entry): as above
Sequence of Kappa-type opioid receptor (Mus musculus) (P33534 whole entry): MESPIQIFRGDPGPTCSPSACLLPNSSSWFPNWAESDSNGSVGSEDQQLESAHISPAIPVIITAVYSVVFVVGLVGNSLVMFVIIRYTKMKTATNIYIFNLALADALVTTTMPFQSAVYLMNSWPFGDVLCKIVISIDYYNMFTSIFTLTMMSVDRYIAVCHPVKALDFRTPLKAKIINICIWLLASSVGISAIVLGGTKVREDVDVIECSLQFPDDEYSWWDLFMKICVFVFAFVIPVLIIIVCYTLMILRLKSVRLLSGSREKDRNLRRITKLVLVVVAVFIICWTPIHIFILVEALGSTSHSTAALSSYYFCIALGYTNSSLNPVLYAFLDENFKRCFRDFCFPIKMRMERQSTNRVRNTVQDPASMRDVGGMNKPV
T1 sequence (P33534 whole entry): as above
T2 sequence (P32300 whole entry): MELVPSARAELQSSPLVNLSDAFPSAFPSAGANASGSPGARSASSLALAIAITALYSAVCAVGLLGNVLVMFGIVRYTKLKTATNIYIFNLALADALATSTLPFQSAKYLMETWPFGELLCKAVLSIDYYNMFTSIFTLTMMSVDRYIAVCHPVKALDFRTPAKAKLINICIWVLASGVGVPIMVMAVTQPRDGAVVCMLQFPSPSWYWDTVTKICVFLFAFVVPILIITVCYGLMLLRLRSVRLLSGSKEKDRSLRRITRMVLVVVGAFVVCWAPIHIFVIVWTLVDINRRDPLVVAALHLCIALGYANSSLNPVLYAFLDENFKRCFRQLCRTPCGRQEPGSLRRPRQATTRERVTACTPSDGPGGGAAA
Sequence of Delta-type opioid receptor (Mus musculus) (P32300 whole entry): as above

SMILES | Emax [2] [%] | ED50 [3] [mg/kg] | Emax [5] [%] | pKi [6] | pKi [7] | pEC50 [8] | pEC50 [9] | pKi [10] | also measured
CC[C@@H]1CN2CCc3c([nH]c4cccc(OC)c34)[C@H]2C[C@@H]1/C(=C\OC)C(=O)OC | 58 | > 100 | – | – | – | – | – | – | Emax [1]: 45%
CC[C@H]1CN2CCc3c([nH]c4cccc(OC)c34)[C@@H]2C[C@@H]1/C(=C\OC)C(=O)OC | – | – | 43 | – | – | – | – | – | Activity [4]: inactive
CC[C@@H]1CN2CCc3c([nH]c4cccc(O[C@@H]5O[C@H](C(=O)O)[C@@H](O)[C@H](O)[C@H]5O)c34)[C@@H]2C[C@@H]1/C(=C\OC)C(=O)OC | 98 | > 30 | 102 | 5.89 | 5.49 | 5.24 | 5.94 | 5.78 | inhibition [11]: inactive
CN1CC[C@]23c4c5ccc(O)c4O[C@H]2[C@@H](O)C=C[C@H]3[C@H]1C5 [MORPHINE] | – | 0.68 | – | – | – | – | – | – | ED50 [12]: 0.7 mg/kg; ED50 [13]: 4.73 mg/kg; ED50 [14]: 3.3 mg/kg
CC[C@@H]1CN2CC[C@@]3(O)C(=Nc4cccc(OC)c43)[C@@H]2C[C@@H]1/C(=C\OC)C(=O)OC | – | 0.2 | – | – | – | – | – | – | Ratio EC50 [15]: 4; concentration at 20 min [16]: 450 nM; Ratio ED50 [17]: 3; ED50 [18]: 0.3 mg/kg; Ratio ED50 [19]: 3; Ratio Ki [20]: 6; Activity [21]: Non-Toxic; concentration at 20 min [22]: 270 nM; Activity [23]: Toxic
CC[C@@H]1C[N+]2([O-])CCc3c([nH]c4cccc(OC)c34)[C@@H]2C[C@@H]1/C(=C\OC)C(=O)OC (stereo not given in full) | – | – | – | 5.14 | 5.38 | – | – | 5.16 | –
CC[C@@H]1CN2CCc3c([nH]c4cccc(O)c34)[C@@H]2C[C@@H]1/C(=C\OC)C(=O)OC | 87 | > 100 | 62 | 5.93 | 5.73 | – | 6.07 | 6.67 | inhibition [11]: inactive
CO/C=C(/C(=O)OC)[C@@H]1CCN2CC[C@]3(Nc4cccc(OC)c4C3=O)[C@@H]2C1 | – | 0.3 | – | – | – | – | – | – | concentration at 20 min [16]: 70 nM; Ratio ED50 [17]: 2; ED50 [18]: 0.26 mg/kg; Ratio ED50 [19]: 2; Activity [21]: Non-Toxic; concentration at 20 min [22]: 410 nM
CC[C@@H]1C[N+]2=C(C[C@@H]1/C(=C\OC)C(=O)OC)c1[nH]c3cccc(OC)c3c1CC2 | 64 | > 100 | – | 6.90 | 7.31 | 7.17 | 6.78 | 7.47 | Activity [24]: Toxic; Activity [25]: Toxic; Activity [26]: inactive; Activity [27]: Toxic; Cp [28]: Bld; LD50 [29]: 48.4 mg/kg; Activity [30]: Toxic; Ct [31]: Bld; pIC50 [32]: 5.96; Activity [33]: Toxic; LD50 [34]: 74 mg/kg; mortality [35]: 100%; Activity [36]: Toxic
C=C[C@H]1CN2CCc3c([nH]c4cccc(OC)c34)[C@@H]2C[C@@H]1/C(=C\OC)C(=O)OC | 57 | > 100 | 54 | 6.05 | 5.47 | 5.03 | 5.45 | 6.18 | pIC50 [32]: < 5.00
